Assay results: ChEMBL document CHEMBL1123776, “Solid-phase synthesis and biological properties of psi [CH2NH] pseudopeptide analogues of a highly potent somatostatin octapeptide” (1987)

Legend:
Rattus norvegicus [1] = assay: Ability to inhibit growth hormone release in vivo in sodium pentobarbital anesthetized rats; format: functional
Method in brief: (§1)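 Male Sprague-Dawley rats anesthetized with sodium pentobarbital were given peptide, with saline and tetradecapeptide SRIF controls, at doses of 0.003–10 µg/100 g BW. Plasma GH was measured by radioimmunoassay. Values are mean ± SEM, with the number of rats per group given.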

Rattus norvegicus [2] = species on record: Rattus norvegicus; assay: Activity is measured as concentration producing 50% inhibition of growth hormone secretion in rats; format: functional
Method in brief: (§2)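 Primary cultures of male rat anterior pituitary cells were kept for 4 days and then exposed to peptide. GH in the medium was measured by radioimmunoassay. The EC50 (50% inhibition of GH secretion) was fitted with ALLFIT. Potency was expressed as the ratio to the EC50 of tetradecapeptide SRIF as reference standard.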

Rattus norvegicus [3] = species on record: Rattus norvegicus; assay: Ability to inhibit growth hormone release in vitro in cultured rat anterior pituitary cells; format: functional, Pituitary gland cell; method in brief: as §2
Rattus norvegicus [4] = assay: Ability to inhibit growth hormone release in the anesthetized rats measured as plasma growth hormone at a dose of 0.1 ug/100 g BW; format: functional, organism-based; method in brief: as §1
Rattus norvegicus [5] = assay: Ability to inhibit growth hormone release in the anesthetized rats measured as plasma growth hormone at a dose of 1 ug/100 g BW; format: functional, organism-based; method in brief: as §1
Rattus norvegicus [6] = assay: Ability to inhibit growth hormone release in the anesthetized rats measured as plasma growth hormone at a dose of 10 ug/100 g BW; format: functional, organism-based; method in brief: as §1
Rattus norvegicus [7] = assay: Ability to inhibit growth hormone release in the anesthetized rats measured as plasma growth hormone at a dose of 0.6 ug/100 g BW; format: functional, organism-based; method in brief: as §1
Rattus norvegicus [8] = assay: Ability to inhibit growth hormone release in the anesthetized rats measured as plasma growth hormone at a dose of 0.2 ug/100 g BW; format: functional, organism-based; method in brief: as §1
Rattus norvegicus [9] = assay: Ability to inhibit growth hormone release in the anesthetized rats measured as plasma growth hormone at a dose of 0.03 ug/100 g BW; format: functional, organism-based; method in brief: as §1
Rattus norvegicus [10] = assay: Ability to inhibit growth hormone release in the anesthetized rats measured as plasma growth hormone at a dose of 0.09 ug/100 g BW; format: functional, organism-based; method in brief: as §1
Rattus norvegicus [11] = assay: Ability to inhibit growth hormone release in the anesthetized rats measured as plasma growth hormone at a dose of 10 ug/100 g; format: functional, organism-based; method in brief: as §1
Rattus norvegicus [12] = assay: Ability to inhibit growth hormone release in the anesthetized rats measured as plasma growth hormone at a dose of 0.01 ug/100 g BW; format: functional, organism-based; method in brief: as §1
Rattus norvegicus [13] = assay: Ability to inhibit growth hormone release in the anesthetized rats measured as plasma growth hormone ata dose of 0.01 ug/100 g BW; format: functional, organism-based; method in brief: as §1

Row | SMILES | Potency (Rattus norvegicus [1]) [%] | ED50 (Rattus norvegicus [2]) [nM] | Potency (Rattus norvegicus [3]) [%] | Plasma GH (Rattus norvegicus [4]) [ng/mL] | Plasma GH (Rattus norvegicus [5]) [ng/mL] | other results
1 | CC(C)[C@@H]1NC[C@H](CCCCN)NC(=O)[C@@H](Cc2c[nH]c3ccccc23)NC(=O)[C@H](Cc2ccc(O)cc2)NC[C@@H](NC(=O)[C@H](N)Cc2ccc3ccccc3c2)CSSC[C@@H](C(=O)N[C@H](C(N)=O)[C@@H](C)O)NC1=O | 50 | 1.8 | 3.44 |  |  | 
2 | CC(C)[C@@H]1NC(=O)[C@H](CCCCN)NC(=O)[C@@H](Cc2c[nH]c3ccccc23)NC(=O)[C@H](Cc2ccc(O)cc2)NC[C@@H](NC(=O)[C@H](N)Cc2ccccc2)CSSC[C@@H](C(=O)N[C@H](C(N)=O)[C@@H](C)O)NC1=O | 1960 | 0.35 | 17.43 |  |  | 
3 | CC(C)[C@@H]1NC[C@H](CCCCN)NC(=O)[C@@H](Cc2c[nH]c3ccccc23)NC(=O)[C@H](Cc2ccc(O)cc2)NC(=O)[C@@H](NC(=O)[C@H](N)Cc2ccccc2)CSSC[C@@H](C(=O)N[C@H](C(N)=O)[C@@H](C)O)NC1=O | 434 | 0.092 | 67.27 |  |  | 
4 | CC(C)[C@@H]1NC(=O)[C@H](CCCCN)NC(=O)[C@@H](Cc2c[nH]c3ccccc23)NC(=O)[C@H](Cc2ccc(O)cc2)NC(=O)[C@@H](NC(=O)[C@H](N)Cc2ccccc2)CSSC[C@H](CN[C@H](C(N)=O)[C@@H](C)O)NC1=O | 73 | 15 | 0.41 |  |  | 
5 | CC(C)[C@@H]1NC[C@H](CCCCN)NC(=O)[C@@H](Cc2c[nH]c3ccccc23)NC(=O)[C@H](Cc2ccc(O)cc2)NC[C@@H](NC(=O)[C@H](N)Cc2ccccc2)CSSC[C@@H](C(=O)N[C@H](C(N)=O)[C@@H](C)O)NC1=O | 65 | 6.3 | 0.98 |  |  | 
6 | CC(C)[C@@H]1CN[C@H](C(=O)N[C@H](C(N)=O)[C@@H](C)O)CSSC[C@H](NC(=O)[C@H](N)Cc2ccccc2)C(=O)N[C@@H](Cc2ccc(O)cc2)C(=O)N[C@H](Cc2c[nH]c3ccccc23)CN[C@@H](CCCCN)C(=O)N1 | 2 | >1000 | <0.001 |  |  | 
7 | CC(C)[C@@H]1CN[C@@H](C(=O)N[C@H](C(N)=O)[C@@H](C)O)CSSC[C@H](NC(=O)[C@@H](N)Cc2ccccc2)C(=O)N[C@@H](Cc2ccc(O)cc2)C(=O)N[C@H](Cc2c[nH]c3ccccc23)C(=O)N[C@@H](CCCCN)C(=O)N1 |  |  |  | 381 | 266 | Plasma GH (Rattus norvegicus [6]): 225 ng/mL
8 | CC(C)[C@H]1NC(=O)[C@H](CCCCN)NC[C@@H](Cc2c[nH]c3ccccc23)NC(=O)[C@H](Cc2ccc(O)cc2)NC(=O)[C@@H](NC(=O)[C@@H](N)Cc2ccccc2)CSSC[C@H](C(=O)N[C@H](C(N)=O)[C@@H](C)O)NC1=O |  |  |  | 325 | 348 | Plasma GH (Rattus norvegicus [6]): 265 ng/mL
9 | CC(C)[C@@H]1NC(=O)[C@H](CCCCN)NC[C@@H](Cc2c[nH]c3ccccc23)NC(=O)[C@H](Cc2ccc(O)cc2)NC(=O)[C@@H](NC(=O)[C@H](N)Cc2ccccc2)CSSC[C@@H](C(=O)N[C@H](C(N)=O)[C@@H](C)O)NC1=O | 2 | 190 | 0.03 |  |  | 
10 | CC(C)[C@@H]1NC(=O)[C@H](CCCCN)NC(=O)[C@@H](Cc2c[nH]c3ccccc23)NC(=O)[C@H](Cc2ccc(O)cc2)NC(=O)[C@@H](NC[C@@H](N)Cc2ccccc2)CSSC[C@@H](C(=O)N[C@H](C(N)=O)[C@@H](C)O)NC1=O | 160 | 6.1 | 1.01 |  |  | 
11 | CC(C)[C@H]1NC(=O)[C@H](CCCCN)NC(=O)[C@@H](Cc2c[nH]c3ccccc23)NC[C@H](Cc2ccc(O)cc2)NC(=O)[C@@H](NC(=O)[C@@H](N)Cc2ccccc2)CSSC[C@H](C(=O)N[C@H](C(N)=O)[C@@H](C)O)NC1=O |  |  |  | 307 | 176 | Plasma GH (Rattus norvegicus [6]): 137 ng/mL
12 | CC(C)[C@H]1NC(=O)[C@H](CCCCN)NC(=O)[C@@H](Cc2c[nH]c3ccccc23)NC(=O)[C@H](Cc2ccc(O)cc2)NC(=O)[C@@H](NC(=O)[C@@H](N)Cc2ccccc2)CSSC[C@H](CN[C@H](C(N)=O)[C@@H](C)O)NC1=O |  |  |  |  |  | Plasma GH (Rattus norvegicus [7]): 156 ng/mL; Plasma GH (Rattus norvegicus [8]): 248 ng/mL
13 | CC(C)[C@H]1NC[C@H](CCCCN)NC(=O)[C@@H](Cc2c[nH]c3ccccc23)NC(=O)[C@H](Cc2ccc(O)cc2)NC(=O)[C@@H](NC(=O)[C@@H](N)Cc2ccccc2)CSSC[C@H](C(=O)N[C@H](C(N)=O)[C@@H](C)O)NC1=O |  |  |  |  |  | Plasma GH (Rattus norvegicus [9]): 174 ng/mL; Plasma GH (Rattus norvegicus [10]): 120 ng/mL
14 | CC(C)[C@@H]1CN[C@@H](C(=O)N[C@H](C(N)=O)[C@@H](C)O)CSSC[C@H](NC(=O)[C@@H](N)Cc2ccccc2)C(=O)N[C@@H](Cc2ccc(O)cc2)C(=O)N[C@H](Cc2c[nH]c3ccccc23)CN[C@@H](CCCCN)C(=O)N1 |  |  |  | 509 | 393 | Plasma GH (Rattus norvegicus [11]): 325 ng/mL
15 | CC(C)[C@H]1NC(=O)[C@H](CCCCN)NC(=O)[C@@H](Cc2c[nH]c3ccccc23)NC(=O)[C@H](Cc2ccc(O)cc2)NC(=O)[C@@H](NC[C@@H](N)Cc2ccccc2)CSSC[C@H](C(=O)N[C@H](C(N)=O)[C@@H](C)O)NC1=O |  |  |  |  |  | Plasma GH (Rattus norvegicus [7]): 90 ng/mL; Plasma GH (Rattus norvegicus [8]): 185 ng/mL
16 | CC(C)[C@@H]1NC(=O)[C@H](CCCCN)NC(=O)[C@@H](Cc2c[nH]c3ccccc23)NC[C@H](Cc2ccc(O)cc2)NC(=O)[C@@H](NC(=O)[C@H](N)Cc2ccccc2)CSSC[C@@H](C(=O)N[C@H](C(N)=O)[C@@H](C)O)NC1=O | 20 | 9.1 | 0.68 |  |  | 
17 | CC(C)[C@H]1NC(=O)[C@H](CCCCN)NC(=O)[C@@H](Cc2c[nH]c3ccccc23)NC(=O)[C@H](Cc2ccc(O)cc2)NC[C@@H](NC(=O)[C@@H](N)Cc2ccccc2)CSSC[C@H](C(=O)N[C@H](C(N)=O)[C@@H](C)O)NC1=O |  |  |  |  |  | Plasma GH (Rattus norvegicus [9]): 98 ng/mL; Plasma GH (Rattus norvegicus [12]): 146 ng/mL
18 | CC(C)[C@@H]1CN[C@H](C(=O)N[C@H](C(N)=O)[C@@H](C)O)CSSC[C@H](NC(=O)[C@H](N)Cc2ccccc2)C(=O)N[C@@H](Cc2ccc(O)cc2)C(=O)N[C@H](Cc2c[nH]c3ccccc23)C(=O)N[C@@H](CCCCN)C(=O)N1 | 2 | 350 | 0.02 |  |  | 
19 | CC(C)[C@H]1NC[C@H](CCCCN)NC(=O)[C@@H](Cc2c[nH]c3ccccc23)NC(=O)[C@H](Cc2ccc(O)cc2)NC[C@@H](NC(=O)[C@@H](N)Cc2ccccc2)CSSC[C@H](C(=O)N[C@H](C(N)=O)[C@@H](C)O)NC1=O |  |  |  | 250 | 124 | Plasma GH (Rattus norvegicus [12]): 258 ng/mL
20 | CC(C)[C@H]1NC[C@H](CCCCN)NC(=O)[C@@H](Cc2c[nH]c3ccccc23)NC(=O)[C@H](Cc2ccc(O)cc2)NC[C@@H](NC(=O)[C@@H](N)Cc2ccc3ccccc3c2)CSSC[C@H](C(=O)N[C@H](C(N)=O)[C@@H](C)O)NC1=O |  |  |  | 291 | 133 | Plasma GH (Rattus norvegicus [13]): 433 ng/mL
